Experimental data reported in article PMC5726935 (Nature chemical biology, 2017).

What was measured:
[1] = molecular target: T1, TLR7 (Homo sapiens, UniProt Q9NYK1); assay: SEAP assay in HEK-Blue TLR7 cells activated by R848; format: cell-based; conditions: concentrations up to 75 μM
T1 sequence (Q9NYK1 27-1049): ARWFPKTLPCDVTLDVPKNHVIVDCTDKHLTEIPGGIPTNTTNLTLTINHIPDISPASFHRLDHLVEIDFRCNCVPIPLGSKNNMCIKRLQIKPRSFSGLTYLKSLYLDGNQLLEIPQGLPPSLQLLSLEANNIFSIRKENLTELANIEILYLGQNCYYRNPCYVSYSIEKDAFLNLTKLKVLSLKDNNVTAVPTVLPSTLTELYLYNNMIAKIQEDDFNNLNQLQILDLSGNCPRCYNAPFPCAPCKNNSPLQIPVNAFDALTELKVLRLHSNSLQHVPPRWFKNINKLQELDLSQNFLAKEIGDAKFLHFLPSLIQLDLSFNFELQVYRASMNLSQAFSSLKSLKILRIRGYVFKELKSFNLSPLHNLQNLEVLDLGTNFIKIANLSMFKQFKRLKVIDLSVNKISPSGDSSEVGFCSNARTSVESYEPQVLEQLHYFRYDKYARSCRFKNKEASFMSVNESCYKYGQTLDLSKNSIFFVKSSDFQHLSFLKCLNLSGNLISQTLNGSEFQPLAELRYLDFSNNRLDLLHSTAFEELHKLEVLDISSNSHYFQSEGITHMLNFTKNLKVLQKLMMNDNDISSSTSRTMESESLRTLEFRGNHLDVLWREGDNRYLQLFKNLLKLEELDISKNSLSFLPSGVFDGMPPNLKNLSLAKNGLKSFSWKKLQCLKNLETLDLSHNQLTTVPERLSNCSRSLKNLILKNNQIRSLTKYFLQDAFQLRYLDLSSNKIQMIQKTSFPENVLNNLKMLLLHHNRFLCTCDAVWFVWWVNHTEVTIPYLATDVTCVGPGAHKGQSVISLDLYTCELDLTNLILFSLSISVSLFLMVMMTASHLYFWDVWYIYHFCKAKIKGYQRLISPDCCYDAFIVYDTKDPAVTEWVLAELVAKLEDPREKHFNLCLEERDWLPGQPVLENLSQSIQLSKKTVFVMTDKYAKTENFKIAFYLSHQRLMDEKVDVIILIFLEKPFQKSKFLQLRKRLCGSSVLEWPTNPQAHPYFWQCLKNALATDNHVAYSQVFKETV

[2] = system: synovial cells isolated from osteoarthritis (OA) patients; assay: Cytotoxicity on synovial cells from OA patients; format: cell-based, human; conditions: up to 100 μM
[3] = system: TLR8; assay: ELISA of R848-induced TNF-α production in differentiated THP-1 cells; format: cell-based, human
In short: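 PMA-differentiated THP-1 (100 ng/mL PMA) seeded at 2 × 10^6 cells/well in supplemented RPMI and left 24 h at 37 °C, 5% CO2 to adhere. Medium then switched to unsupplemented RPMI. […] After 24 h, TNF-α in the culture supernatant was quantified by sandwich ELISA kit.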

[4] = system: TLR8; assay: R848-induced TNF-α production in human PBMC; format: cell-based; conditions: 1 μg/mL R848, dose-dependent
[5] = system: HEK-Blue TLR8 cells; assay: WST-1 cell proliferation; format: cell-based, human; conditions: HEK-Blue TLR8 cell line
[6] = system: TLR8; assay: RT-PCR of IL-8 and TNF-α mRNA in R848 treated HEK-Blue TLR8 cells; format: cell-based, human
[7] = system: PBMC from RA patients; assay: TNF-α production in PBMC from RA patients; format: cell-based, human
In short: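 PBMC came from four RA patients (2010 ACR criteria) and one AOSD patient, isolated by density-gradient centrifugation. Cells were cultured at 3 × 10^6 cells/mL in RPMI 1640, with test compounds at 0, 10, 40, 80 μM or 0, 2.5, 10, 20, 40 μM. TNF-α was measured in cleared supernatants after 24 h.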

[8] = system: TLR1/2/6, TLR3, TLR4, TLR5, TLR7, and TLR9 HEK-Blue; assay: TLR selectivity assay in HEK-Blue TLR-overexpressing cells; format: cell-based, human; conditions: 1 μM compound, TLR-specific agonists
[9] = system: synovial cells from OA patients; assay: Spontaneous cytokine release from synovial cells of OA patients; format: cell-based, human; conditions: synovial membrane cultures, 24 h
In short: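 OA synovial cells were isolated from synovial membrane taken at joint replacement and cultured at 1 × 10^6 cells/mL in RPMI 1640. After 24 h, test compound was added at 0, 10, 20, 40 or 80 μM, with chloroquine as positive control. After a further 24 h, TNF-α was measured in cleared supernatant, and IL-1β in cell lysate (EDTA, protease inhibitor) after PBS washes.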

| Compound | TLR7 signaling (TLR7-mediated NF-κB activation) [1] | cytotoxicity [2] | IC50 ([3]; Homo sapiens, THP-1, 24 h, read-out: IC50, R848-induced TNF-α production) [nM] | R848-induced TNF-α secretion [4] | cytotoxicity [5] | elevation of IL-8 mRNA level induced by R848 ([6]; 1 μM compound) | elevation of TNF-α mRNA level induced by R848 ([6]; 1 μM compound) | TNF-α level ([7]; PBMCs from RA patients (and one AOSD patient), dose-dependent) | inhibition of TLRs other than TLR8 [8] | spontaneous release of IL-1β [9] | spontaneous release of TNF-α [9] | inhibition of R848-induced TNF-α production ([3]; THP-1, 10 μM compound) | inhibition of R848-induced IL-8 mRNA level ([6]; 10 μM compound) | inhibition of R848-induced TNF-α mRNA level ([6]; 10 μM compound) | inhibition of TNF-α level ([7]; PBMCs from RA patients, up to 80 μM) |
| --- | --- | --- | --- | --- | --- | --- | --- | --- | --- | --- | --- | --- | --- | --- | --- |
| Cc1cccc(-c2ccnc3c(C(N)=O)cnn23)c1 [CU-CPT8m, 7-m-Tolylpyrazolo[1,5-a]pyrimidine-3-carboxamide] | not affected | little cytotoxicity | 90 ± 10 | reversed | negligible cytotoxicity | completely abolished | completely abolished | significantly suppressed | did not show significant inhibition of any TLR other than TLR8 | significant inhibitory effects | significant inhibitory effects | – | – | – | – |
| O=C(O)c1cnn2c(-c3cccc(C(F)(F)F)c3)ccnc12 [compound 6, 7-(3-(Trifluoromethyl)phenyl)pyrazolo[1,5-a]pyrimidine-3-carboxylic acid] | – | – | – | not by 6 | – | – | – | – | – | – | – | failed to show significant inhibition | negligible inhibition | negligible inhibition | did not show significant inhibition |
